From ChEMBL document CHEMBL1146566, “Antioxidant chalcone glycosides and flavanones from Maclura (Chlorophora) tinctoria” (J Nat Prod, 2003)
Active and inactive are the calls of the source. The calls are words filed in the database; no cut-off is given here.

Columns and labels:
[1] = Antioxidant activity assessed as trolox equivalents of ABTS radical scavenging activity by TEAC assay; assay type: functional
Summary of the method: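 ABTS radical cation made from 7 mM ABTS and 2.45 mM potassium persulfate, 12 h dark at room temperature, diluted in PBS pH 7.4 to A734 0.70, equilibrated at 30 °C. Samples in methanol at 0.3–2 mM stock levels, 10 μL plus 1 mL ABTS. % inhibition of A734 versus methanol blank plotted against concentration, in triplicate. TEAC = Trolox concentration equivalent to 1 mM compound; quercetin as reference.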

[2] = Antioxidant activity assessed as autoxidation of linoleic acid by beta-carotene autoxidation assay; assay type: functional
Summary of the method: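 Linoleic acid (20 mg), Tween 20 (200 mg) and β-carotene (2 mg in 10 mL CHCl3) mixed, CHCl3 removed, 50 mL oxygen-saturated water added. Samples oxidised at 50 °C for 3 h, A470 read at intervals. AA = [1 − (A0 − At)/(A00 − A0t)] × 100 versus no-compound control, reported at 60 and 120 min; BHT as control substance.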

Structure (SMILES) | Activity [1] [mM] | Activity [2]
O=C1C[C@@H](c2ccc(O)cc2)Oc2cc(O)cc(O)c21 | 0.77 | 
CC(C)=CCc1c(O[C@@H]2O[C@H](CO)[C@@H](O)[C@H](O)[C@H]2O)ccc(C(=O)/C=C/c2ccc(O)cc2)c1O | 2.26 | Active
O=c1c(O)c(-c2ccc(O)c(O)c2)oc2cc(O)cc(O)c12 | 2.6 | 
O=C(/C=C/c1ccc(O)cc1)O[C@H]1[C@H](Oc2ccc(C(=O)/C=C/c3ccc(O)cc3)c(O)c2O)O[C@H](CO)[C@@H](O)[C@@H]1O | 1.93 | Active
O=C1C[C@@H](c2ccc(O[C@@H]3O[C@H](CO)[C@@H](O)[C@H](O)[C@H]3O)cc2)Oc2cc(O)cc(O)c21 | 0.782 | 
O=C1C[C@@H](c2ccc(O)c(O)c2)Oc2cc(O[C@@H]3O[C@H](CO)[C@@H](O)[C@H](O)[C@H]3O)cc(O)c21 | 1.26 | 
CC(=O)O[C@H]1[C@H](Oc2ccc(C(=O)/C=C/c3ccc(O)cc3)c(O)c2O)O[C@H](COC(=O)/C=C/c2ccccc2)[C@@H](O)[C@@H]1O | 1.6 | Active
CC(=O)OC[C@H]1O[C@@H](Oc2ccc(C(=O)/C=C/c3ccc(O)cc3)c(O)c2O)[C@H](OC(=O)/C=C/c2ccc(O)cc2)[C@@H](O)[C@@H]1O | 1.71 | Active
